Hits are enriched below; roughly 1.2% of the tested compounds scored in any of these assays.
PMI act = increases human mannose-6-phosphate isomerase activity. P34949. purified human PMI, coupled resazurin fluorescence, 20 min; active compounds read high; 1 = vehicle control, 0 substrate-free wells. activation factor at 20 µM. actives 0.005% (n = 190,000);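 active = activation factor of 2 or more at 20 µM, relative to plate controls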
DTT redox prof = compounds producing H2O2 with reducing agent – biochemical, NIH compound library profiling, artefact control for MLSCN library redox annotation, primary screen. DTT-dependent redox cycling H2O2, phenol red/HRP absorbance; 100% = 100 µM peroxide control, 0% = buffer. actives 0.03% (n = 200,000). activation, % at 10 µM;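 active = activation of at least 50% relative to the plate's high and low controls in the primary single-dose screen; inactive = activation below 50%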;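 also: compound incubated with DTT at 0.8 mM final as the reducing agent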
PMI act satM6P = activators of human phosphomannose isomerase at near-saturating mannose 6-phosphate; P34949; coupled PMI enzyme assay, resazurin fluorescence, 20 min; active compounds read high; 1 = untreated enzyme, 0 = substrate-free blank; activation factor at 20 µM; actives 0.34% (n = 190,000); AID 1216;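 active = activation factor of 2 or more at 20 µM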
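Material: human phosphomannose isomerase with PGI, G6PDH, diaphorase coupling enzymes; amount: PMI at 15 ng/mL final; also added: Mannose-6-phosphate 1.0 mM (near-saturating) plus 0.22 mM NADP+; incubation: enzyme reaction with compound 20 min at room temperature; signal: resorufin fluorescence (Ex 544/Em 590 nm) from resazurin via diaphorase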
Efa HMGR inh = inhibitors of class II HMG-CoA reductase from Enterococcus faecalis. actives 0.41% (n = 190,000). purified E. faecalis HMGR, NADPH absorbance 340 nm kinetic. inhibition, % at 10 µM;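 active = inhibition above a set limit, the median over all tested compounds plus 3 SD, cut at about 9.5% in these data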;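 also: enzyme runs in reverse so mevalonate oxidation gives rising NADPH absorbance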
Diaphorase act = counter-screen for diaphorase-based assays: diaphorase activators and chemical reducers | Diaphorase/resazurin coupled assay, resorufin fluorescence, 16 min; active compounds read high; 1 = vehicle wells, 0 = NADH-free wells | activation factor at 20 µM | actives 0.005% (n = 190,000);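 active = diaphorase activity raised at least twofold by the compound at 20 µM; inactive = activation factor below 2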
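test system = bacterial diaphorase enzyme (C. kluyveri) | quantity = enzyme 0.07 U/mL final | reagent = NADH substrate 0.114 mM plus resazurin dye 0.1 mM, final | incubation = 16 min enzyme reaction, ambient temperature | buffer or medium = HEPES pH 7.4 buffer with MgCl2 and Tween 20 | signal = fluorescence of resorufin, 544 nm excitation, 590 nm emission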
NCF1 inh = inhibitors of human p47phox binding | P14598 | p47phox/p22phox peptide binding, fluorescence polarization, 2 h | inhibition, % at 24.7 µM | actives 0.53% (n = 220,000) | AID 1274;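 active = inhibition above about 30%, limit read from the data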
Target sequence (P14598 whole entry, looked up): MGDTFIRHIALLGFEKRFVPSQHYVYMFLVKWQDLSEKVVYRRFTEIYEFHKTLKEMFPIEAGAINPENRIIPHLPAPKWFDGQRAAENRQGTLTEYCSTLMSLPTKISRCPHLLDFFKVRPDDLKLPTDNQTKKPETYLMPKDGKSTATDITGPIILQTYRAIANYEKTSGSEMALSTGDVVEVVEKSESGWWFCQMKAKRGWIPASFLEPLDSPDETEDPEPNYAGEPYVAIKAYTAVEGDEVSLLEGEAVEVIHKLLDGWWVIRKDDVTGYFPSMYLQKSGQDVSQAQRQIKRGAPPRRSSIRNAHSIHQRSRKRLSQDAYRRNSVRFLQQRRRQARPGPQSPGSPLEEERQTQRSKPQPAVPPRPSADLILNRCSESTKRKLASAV
Redox H2O2 DR = generates H2O2 by DTT-dependent redox cycling, confirmed in dose response | shares compounds with DTT redox prof | phenol red-HRP absorbance | EC50, µM | actives 40% (n = 60) | AID 1234;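 active = EC50 under a set limit for hydrogen peroxide production with the reducing agent DTT present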
Of the large screens only hits and unclear results are named; the others gave an inactive call (follow-up assays come after a bar, where shown).

O=C(Nc1ccccc1N1CCCC1)c1cccc(-c2cc3ccccc3oc2=O)c1	none
CC1(C)CC(=O)C=C(N2CCNCC2)C1	DTT redox prof 72.9 | Redox H2O2 DR inactive
Cn1nc(-c2ccc(Cl)cc2)nc2c(=O)n(C)c(=O)nc1-2	DTT redox prof 169.8 | Redox H2O2 DR 0.89
O=C(/C=C/c1ccccc1)NNC(=O)C1CC1	none
Cc1oc2c(c1C(=O)c1ccccc1)C(=O)C(=O)c1ccccc1-2	DTT redox prof 373.5 | Redox H2O2 DR inactive
COCCNc1nc(-c2cc(C)n(CCc3ccc(OC)cc3)c2C)cs1	none
O=S(=O)(CCN1CCSCC1)c1ccccc1	none (no result: PMI act, DTT redox prof, PMI act satM6P, Efa HMGR inh, Diaphorase act)
CCOC(=O)COc1ccc(S(=O)(=O)c2ccc(OCC(=O)OCC)cc2)cc1	none
N#CC1=C(N)N(c2ccc(F)cc2)C2=C(C1c1ccc(O)cc1)S(=O)(=O)CC2 (stereo not given)	none
COc1cccc2cc(C(C)=O)c(=O)oc12	none
O=C(O)c1ccc(NC2=C/C(=N/S(=O)(=O)c3ccccc3)c3ccccc3C2=O)cc1	DTT redox prof 149.2 | Redox H2O2 DR 2.73
Cc1cc(C)c(S(=O)(=O)Nc2cc(SCC(=O)O)c(O)c3ccccc23)cc1C	DTT redox prof 119.5 | Redox H2O2 DR inactive
CCOC(=O)N1CCN(c2cc(NCCC(=O)O)c3c4c(onc24)-c2ccccc2C3=O)CC1	DTT redox prof 141.1 | Redox H2O2 DR inactive
COc1cccc(Oc2cncnc2-c2ccc(OC)cc2O)c1	DTT redox prof 59.7 | Redox H2O2 DR inactive
Cc1ccc(NC(=O)c2ccc(=O)[nH]c2)cc1S(=O)(=O)N1CCCCC1	none (no result: PMI act, DTT redox prof, PMI act satM6P, Efa HMGR inh, Diaphorase act)
O=C(CN1C(=O)COc2ccc(Cl)cc21)Nc1ccc2c(c1)OCCO2	none
CC(=O)N(/N=C1\Sc2ccccc2C1=O)c1ccccc1C	DTT redox prof 381.5 (no result: NCF1 inh) | Redox H2O2 DR 19.1
COc1ccccc1S(=O)(=O)Cc1ccc(C(=O)NCc2cccs2)o1	none
Oc1ccc(-c2onc(C(F)(F)F)c2-c2cscn2)c(O)c1	DTT redox prof 429.9 | Redox H2O2 DR inactive
Cc1ccc(NC2=C/C(=N\S(=O)(=O)c3cccs3)c3ccccc3C2=O)c(C)c1	DTT redox prof 323.1 | Redox H2O2 DR 18.4
CC1CC(CC(C)C(=O)NC(=S)Nc2ccc(S(N)(=O)=O)cc2)C(=O)O1 (stereo not given)	none
O=c1oc2ccccc2c2oc3cc(O)c(O)cc3c12	none (no result: PMI act, DTT redox prof, PMI act satM6P, Efa HMGR inh, Diaphorase act)
O=C(NN=C1CCCC1)c1n[nH]c2c1CCCC2	DTT redox prof 68.0 | Redox H2O2 DR inactive
O=[N+]([O-])c1ccc(-c2csc3[n+]2CCS3)cc1	none
CCOc1ccc(NC(=S)Nc2ccc3nsnc3c2)cc1	DTT redox prof 127.2 | Redox H2O2 DR inactive
Cc1ccc(S(=O)(=O)N2CCOCC(=O)NCCOCCNC(=O)COCC2)cc1	none
O=C(NC1CCCCC1)C(c1ccncc1)N(C(=O)Cc1cccs1)c1ccccc1 (stereo not given)	none (no result: PMI act, PMI act satM6P, Diaphorase act)

Screening data: PubChem, several laboratories
